Assay results reported in ChEMBL document CHEMBL4480412, “Deleting a Chromatin Remodeling Gene Increases the Diversity of Secondary Metabolites Produced by Colletotrichum higginsianum” (2019).
In brackets after ≈: the same amount, converted by molar mass.

Columns and labels:
Escherichia coli = assay: Antibacterial activity against Escherichia coli ATCC 25922 by broth microdilution method; format: functional
Method in brief: (§1)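 Broth microdilution run to CLSI guidelines; read-out is minimal inhibitory concentration (MIC). Chloramphenicol used as reference antibacterial.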

Bacillus spizizenii = assay: Antibacterial activity against Bacillus subtilis ATCC 6633 by broth microdilution method; format: functional; method in brief: as §1
Micrococcus luteus = assay: Antibacterial activity against Micrococcus luteus ATCC 10240 by broth microdilution method; format: functional; method in brief: as §1
Rhizopus arrhizus = assay: Antifungal activity against Rhizopus oryzae ATCC 11145 by EUCAST method; format: functional
Method in brief: (§2)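 Susceptibility testing by the EUCAST method; read-out is minimal inhibitory concentration (MIC). Amphotericin B used as reference antifungal.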

Aspergillus ochraceus = assay: Antifungal activity against Aspergillus ochraceus ATCC 1009 by EUCAST method; format: functional; method in brief: as §2
Botrytis cinerea = assay: Antifungal activity against Botrytis cinerea B05.10 by EUCAST method; format: functional; method in brief: as §2
[1] = biological target: T1, Tyrosinase (Homo sapiens) (UniProt P14679); assay: Inhibition of tyrosinase (unknown origin) at 200 uM relative to control
T1 sequence (whole entry): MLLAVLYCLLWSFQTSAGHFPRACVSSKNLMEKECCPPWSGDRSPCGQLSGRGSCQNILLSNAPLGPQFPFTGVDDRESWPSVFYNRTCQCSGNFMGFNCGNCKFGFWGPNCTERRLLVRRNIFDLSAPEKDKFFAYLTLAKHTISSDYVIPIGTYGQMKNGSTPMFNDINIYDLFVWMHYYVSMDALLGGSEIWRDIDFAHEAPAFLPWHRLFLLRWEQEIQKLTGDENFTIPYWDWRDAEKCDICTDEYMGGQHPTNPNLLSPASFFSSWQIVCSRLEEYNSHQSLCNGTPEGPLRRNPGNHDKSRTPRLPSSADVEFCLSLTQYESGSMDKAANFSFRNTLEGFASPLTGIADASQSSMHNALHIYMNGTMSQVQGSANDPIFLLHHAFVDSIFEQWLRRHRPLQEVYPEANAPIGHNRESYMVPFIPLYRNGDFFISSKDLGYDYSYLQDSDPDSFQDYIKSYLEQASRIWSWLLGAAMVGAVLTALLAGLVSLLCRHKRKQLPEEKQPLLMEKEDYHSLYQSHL

[2] = biological target: Collagenase (Homo sapiens) (UniProt P08253+P14780+P22894+P45452+P03956); assay: Inhibition of collagenase (unknown origin) at 200 uM relative to control; format: protein assay
Homo sapiens [3] = species on record: Homo sapiens; assay: Inhibition of hyaluronidase (unknown origin) at 200 uM relative to control
Homo sapiens [4] = species on record: Homo sapiens; assay: Inhibition of elastase (unknown origin) at 200 uM relative to control
[5] = Antioxidant activity assessed as DPPH radical scavenging activity at 200 uM; format: functional

Compound	MIC (Escherichia coli) [µM]	MIC (Bacillus spizizenii) [µM]	MIC (Micrococcus luteus) [µM]	MIC (Rhizopus arrhizus) [µM]	MIC (Aspergillus ochraceus) [µM]	MIC (Botrytis cinerea) [µM]	inhibition [1] [%]	inhibition [2] [%]	inhibition (Homo sapiens [3]) [%]	inhibition (Homo sapiens [4]) [%]	inhibition [5] [%]
CO[C@@H]1[C@@H](O)[C@H](O)[C@H](OC(=O)C2=CC[C@H](C(C)C)[C@H]3C=C(C)CC[C@@H]23)[C@H](OC)[C@H]1O	> 225	> 225	> 225	> 225	> 225	> 225	< 20	< 20	< 20	< 20	< 20
C=C1CC[C@@H]2[C@](C)(CC[C@H]3O[C@H](C(C)(C)O)CC[C@@]23C)[C@@H]1Cc1c(O)c(C)c(C)oc1=O	> 225	> 225	> 225	> 225	> 225	> 225	< 20	< 20	< 20	< 20	< 20
C[C@@H]1[C@H](O)[C@@H](C)/C=C/C=C/C=C/C=C/C=C/C=C/C=C/[C@H](O[C@@H]2O[C@H](C)[C@@H](O)[C@H](N)[C@@H]2O)C[C@@H]2O[C@](O)(C[C@@H](O)C[C@@H](O)[C@H](O)CC[C@@H](O)C[C@@H](O)CC(=O)O[C@H]1C)C[C@H](O)[C@H]2C(=O)O [AMPHOTERICIN B]				2 (≈ 1.85 µg/mL)	2 (≈ 1.85 µg/mL)	2 (≈ 1.85 µg/mL)					
CC(C)=CCc1c(O)cc(C)c(C(=O)O)c1O	> 225	> 225	> 225	> 225	> 225	> 225	< 20	< 20	< 20	< 20	< 20
O=C(N[C@H](CO)[C@H](O)c1ccc([N+](=O)[O-])cc1)C(Cl)Cl [CHLORAMPHENICOL]	10 (≈ 3.23 µg/mL)	10 (≈ 3.23 µg/mL)	10 (≈ 3.23 µg/mL)								
CC(C)=CCc1c(O)cc(C)c(C=O)c1O	> 225	> 225	> 225	> 225	> 225	> 225	< 20	< 20	< 20	< 20	< 20
C=C1CC[C@@H]2[C@](C)(CC[C@H]3O[C@@H](C(C)(C)O)CC[C@@]23C)[C@@H]1Cc1c(O)c(C)c(C)oc1=O	> 225	> 225	> 225	> 225	> 225	> 225	< 20	< 20	< 20	< 20	< 20
